# This is a sample that favours compounds with a hit; in the whole collection about 4.2% have one here.
# SUMO Mot1 rescue – blocks SUMOylation pathway, rescuing yeast Mot1-301 growth; AID 2716; S. cerevisiae Mot1-301 growth rescue, ATP luminescence, 38.5C; percent above DMSO median, 100 means doubled; 320,000 tested, 1% active; growth rescue, % at 18.8 µM;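 active = every valid replicate shows activation above 250% relative to neutral control wells; inactive = the rest, any valid replicate at or below 250%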
# Cl transport mod – modulators of human KCC2 chloride dependent transport | Q9H2X9 | KCC2 cells, thallium flux FluoZin-2 fluorescence | B-score of Tl+ flux slope (higher = more flux/activation; lower = inhibition) at 10 µM | 190,000 tested, 2.2% active | AID 1456;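 active = thallium flux slope and its plate-corrected score both differing from the plate sample mean at a set confidence after two filtering rounds, in either direction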;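 also: slope of fluorescence scaled to starting intensity during 10 to 20 s after thallium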
# hERG rescue – shields human hERG channel from block by proarrhythmic agents; Q12809; CHO-hERG, FluxOR thallium flux, dofetilide IC70 present; activation (rescue from dofetilide block), less the hit threshold, % at 10 µM; 310,000 tested, 0.51% active; AID 1511;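 active = activation above the mean of controls blocked by dofetilide plus 5 SD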;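 also: thallium influx through hERG after potassium depolarization seen as dye fluorescence rise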
# KCNQ1 act – potentiators or activators of human KCNQ1 potassium channel. P51787. CHO-K1 KCNQ1, thallium flux FluxOR fluorescence; stronger effect = higher value. B-score at 10 µM. 310,000 tested, 0.35% active. AID 2648;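 active = fluorescence ratio B-score, a plate-corrected score, at least three library SD, with initial intensity B-score within 5 SD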
#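 Doses: Single concentration per compound, DMSO matched to controls | Test system: KCNQ1-transfected CHO-K1 cells | Timing: 90 min dye loading and 20 min compound exposure, both at room temperature | Measured by: Kinetic FluxOR thallium fluorescence, 10-s 1-Hz baseline, 110-s post-stimulus read | Medium: Assay buffer with matched DMSO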
# AI-2 QS modul – modulates the Vibrio harveyi AI-2 quorum sensing system; 300,000 tested, 0.4% active; Vibrio harveyi JMH597 AI-2 luminescence/OD600 ratio, 9 h; stronger effect = lower value; strain lacks LuxN and CqsS sensors; 0 = neutral-control median; activity change, % at 7.5 µM; in the data active = activity change below about -75%, passing the limit was not always enough;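 also: luminescence divided by OD600 gain over 9 h not by final OD600 alone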
# KCNQ1 inh – blocks the human KCNQ1 potassium channel; CHO-K1 KCNQ1, FluxOR thallium flux fluorescence; stronger effect = higher value; 310,000 tested, 1.3% active; P51787; B-score at 10 µM; AID 2642;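 active = compounds whose thallium flux B-score, printed positive for inhibition, exceeds three library SD while starting fluorescence stays within three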;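 also: channel opened by potassium depolarization with thallium stimulus after 20 min compound exposure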
# Numbers stand for hits; 0 = inactive; ? = inconclusive; - = not tested or not shown.
SMILES,SUMO Mot1 rescue,Cl transport mod,hERG rescue,KCNQ1 act,AI-2 QS modul,KCNQ1 inh
O=C(c1cc(N2C(=O)C3C4CCC(C4)C3C2=O)ccc1Cl)N1CCN(c2ccc(F)cc2)CC1 (stereo not drawn),0,0,0,0,0,0
OCc1cc(C(O)CNCCCCCCOCCCCc2ccccc2)ccc1O (stereo not drawn),0,-3,0,0,0,0
COc1ccc(NCC(=O)Nc2cccc(C(F)(F)F)c2)cc1S(=O)(=O)N1CCOCC1,0,-,-,-,-,-
CCCN(C(=O)CCNC(=O)Cn1cnc2ccccc2c1=O)c1cccc(Cl)c1,0,-,0,0,0,0
CCOC(=O)C1CCN(c2c(Nc3ccc(C)c(C)c3)c(=O)c2=O)CC1,0,0,0,0,0,0
CCC(=O)c1ccc(OCC(O)CN2CCN(S(=O)(=O)N3CCCCC3)CC2)cc1 (stereo not drawn),286,0,0,0,0,0
O=C(NCCN1CCN(Cc2ccccc2)CC1)Nc1cc(Cl)cc(Cl)c1,0,0,0,0,0,6
O=C(N/N=C/c1ccc2c(c1)OCO2)c1cc(-c2ccncc2)nc2ccccc12,0,0,0,0,0,0
CCCCn1c(NC(=O)c2ccc(F)cc2)c(C#N)c2nc3ccccc3nc21,0,-,0,0,0,6
Cc1ccc(C(=O)NCc2ccco2)c(C)c1,0,-,0,0,0,0
CCOC(=O)C[C@H]1c2ccc(C(F)(F)F)cc2S(=O)(=O)N1c1cccc(OC)c1,0,-,0,0,0,0
CCOC(=O)/C(C)=N/Nc1nc(-c2ccc(NC(C)=O)cc2)cs1,0,0,0,0,0,0
S=c1[nH]nc(COc2ccc3ccccc3c2)o1,0,-5.7,0,0,0,0
CCN(CC(=O)Nc1cc(Cl)ccc1C)C(=O)c1nc2nc(C)cc(C)n2n1,0,-,-,-,-,-
CCN(CC)c1ccc(/C=C/c2nc3ccccc3s2)cc1,-,-,0,0,0,8
Cc1ccccc1OCC(=O)Nc1ccc2c(c1)OCO2,0,0,0,0,0,0
CCCCSc1nc(NCc2ccco2)c2c3c(sc2n1)COC(C)(C)C3,0,0,0,0,0,6
COc1ccc(C(=O)Nc2ccc(NC(=O)c3cc(OC)c(OC)c(OC)c3)cn2)cc1,0,-,0,0,0,0
Cc1cc(C)cc(N2C(=O)CC(Sc3nnnn3-c3ccccc3)C2=O)c1 (stereo not drawn),292,0,0,0,0,0
OCC[C@H]1C[C@H](O)[C@@H](O)[C@@]2(CCc3ccccc3CO2)O1,0,-,-,-,-,-
O=c1cc(-c2ccccc2Cl)oc2c(NS(=O)(=O)c3cc(Cl)cc(Cl)c3O)ccc(O)c12,0,20,0,0,0,0
Fc1ccc2c(c1)/C(=N/Nc1ccccn1)CCS2,0,0,0,0,0,0
Cc1cc(-c2csc3nc[nH]c(=S)c23)cc(C)c1C,0,85,8.1,45,0,0
O=C(CN(Cc1ccc2c(c1)OCO2)C(=O)CNC(=O)c1ccco1)NC1CCCCC1,335,0,0,0,0,0
COc1ccc2c(c1)[nH]c1c(N3CCN(Cc4ccc5c(c4)OCO5)CC3)ncnc12,0,-,0,0,0,9
SMILES,SUMO Mot1 rescue,Cl transport mod,hERG rescue,KCNQ1 act,AI-2 QS modul,KCNQ1 inh
CCCCn1c(=N)n(CC(=O)C(C)(C)C)c2ccccc21,0,-,0,0,0,0
CC(=O)Sc1nc(-c2ccccc2)[nH]c1S(=O)(=O)c1ccc(C)cc1,0,0,0,0,0,10
Cc1sc2ncnc(N3CCN(CCOc4ccc(Cl)cc4)CC3)c2c1C,0,-,0,0,0,11
CCCC(C)c1nnc(NC(=O)CN2C(=O)c3ccccc3C2=O)s1 (stereo not drawn),-,0,0,0,-88.0,0
CCCCc1nnc(NC(=O)c2ccc(N3CCCC3=O)cc2)s1,0,-,0,0,0,0
Cc1ccccc1Nc1nc(N)nc(CCl)n1,0,0,0,0,0,0
O=C(Nc1cccc2ccccc12)c1ccc([N+](=O)[O-])o1,0,-,0,0,-128.0,0
COCCN(C(=O)CSc1nnc(Nc2ccccc2F)s1)c1c(N)n(Cc2ccccc2)c(=O)[nH]c1=O,0,0,0,0,0,0
Cc1cccc(NC2=NC(=S)N(c3cccc(C(=O)O)c3)C23CCCCC3)c1,0,0,0,0,0,0
COc1cc(/C=C2\C(=N)N3N=C(S(C)(=O)=O)SC3=NC2=O)ccc1OCCOc1ccccc1C,0,-,0,0,0,6
CC1CCCCN1S(=O)(=O)Cc1ccccc1Cl (stereo not drawn),0,-,0,0,0,0
O=C(Nc1ccc2nc(SCc3ccc(Cl)cc3)sc2c1)c1ccccc1C(=O)N1CCOCC1,0,-,0,0,0,6
Cc1ccnc(NC(=O)CNC(=O)c2ccc3ccccc3c2)c1,0,-,0,0,?,0
CN(Cc1ccccc1)c1nc(-c2cccc([N+](=O)[O-])c2)nc2ccccc12,0,0,0,0,0,0
CC(=O)c1ccc(N=Nc2c(C)[nH]n(-c3ccccc3)c2=O)cc1,0,-,0,0,0,6
CCN(CC)S(=O)(=O)c1cccc(C(=O)N[C@H](C(=O)NNC(=O)c2ccccc2)C(C)C)c1,0,0,7.9,33,0,0
CC(=O)NO,0,-,0,0,0,0
Nc1nnc(Sc2ncccc2[N+](=O)[O-])s1,0,0,0,0,0,0
Cc1ccccc1C(=O)N1CCC(C(=O)N(CC(C)C)c2c(N)n(Cc3ccccc3)c(=O)[nH]c2=O)CC1,336,-,0,0,0,0
Cc1ccc(S(=O)(=O)NN2C(=O)/C(=C/c3cccc(F)c3)SC2=S)cc1,0,-,0,10,0,0
Cc1cc(C(C)(C)C)cc(C)c1Cn1c2[n+](c3ccc(C(F)(F)F)cc31)CCCCC2,0,0,0,0,0,6
CCOC(=O)N1CCN(S(=O)(=O)c2ccc(C(=O)Nc3sc4c(c3C(N)=O)CCN(CC)C4)cc2)CC1,0,-,0,0,0,0
O=C(NCc1nc2ccccc2[nH]1)C1=C[C@@H](C2CCCCC2)C[C@@H](OCc2ccc(CO)cc2)O1,0,0,0,0,0,9
CCCn1c(=N)n(CC(=O)C(C)(C)C)c2ccccc21,0,0,0,0,0,6
COc1ccc(-c2cccc(NC(=O)c3cccs3)c2)nn1,0,-,0,0,0,0
CCO[C@H]1OC(C(N)=O)=C[C@@H](C2CC2)[C@@H]1CCCO,0,-,0,0,0,0
Nc1ncnc2c1nc(Br)n2[C@@H]1O[C@@H]2COP(=O)(O)O[C@H]2[C@H]1O,0,-,0,0,0,0
Cc1c(-c2ccccc2)[n+](=O)c2c(n1[O-])CCCC2,0,0,0,0,0,0
